Key:
[1] = biological target: T1, NAD-dependent protein deacylase sirtuin-6 (Homo sapiens, UniProt Q8N6T7); assay: Activation of N-terminal his-tagged human SIRT6 expressed in Escherichia coli M15 [pREP4] assessed as increase in peptide demyristoylation incubated for 120 mins using Ac-EALPKK(Myr)-AMC substrate by FDL assay relative to control
How it was run: (§1)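 Demyristoylation: 1 µM recombinant SIRT6 preincubated with compound for 20 min at 37 °C in 50 mM Tris-HCl pH 8.0, BSA 1 mg/mL, 1 mM DTT, with 10 µM Ac-EALPKK(Myr)-AMC. Fluorescence read. Mean ± s.d., triplicate wells, three independent experiments.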

[2] = biological target: T1, NAD-dependent protein deacylase sirtuin-6; assay: Activation of N-terminal his-tagged human SIRT6 expressed in Escherichia coli M15 [pREP4] assessed as increase in peptide demyristoylation at 20 uM incubated for 120 mins using Ac-EALPKK(Myr)-AMC substrate by FDL assay relative to control
How it was run: as §1, with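 “Ac-EALPKK(Myr)-AMC. Started with 1 mM NAD and run 120 min at 37 °C. Developed 120 min at 37 °C with 5 mg/mL trypsin/8 mM nicotinamide.” for “Ac-EALPKK(Myr)-AMC.”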

T1 sequence (Q8N6T7 whole entry): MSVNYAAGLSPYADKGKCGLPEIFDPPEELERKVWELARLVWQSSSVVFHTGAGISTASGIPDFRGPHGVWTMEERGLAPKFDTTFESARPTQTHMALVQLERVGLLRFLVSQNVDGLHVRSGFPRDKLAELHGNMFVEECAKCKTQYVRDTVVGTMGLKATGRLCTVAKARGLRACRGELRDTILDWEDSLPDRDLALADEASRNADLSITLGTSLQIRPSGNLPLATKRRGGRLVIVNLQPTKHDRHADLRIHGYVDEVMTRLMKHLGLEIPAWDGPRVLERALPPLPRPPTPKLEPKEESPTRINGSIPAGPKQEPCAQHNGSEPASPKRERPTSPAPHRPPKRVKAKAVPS

| Structure (SMILES) | EC1.5 [1] | Activity [2] |
| --- | --- | --- |
| O=C(Nc1cc(C(F)(F)F)ccc1Cl)c1cc(-c2ccc3c(c2)OCO3)nc2ccccc12 | 14.9 µM | 228% |
| O=C(NC(c1ccccc1)c1ccccn1)c1cc(-c2cc3ccccc3o2)nc2ccccc12 (stereo not drawn) | 7.59 µM | 321% |
| CCOc1ccc(NC(=O)c2cc(-c3ccc(OC)c(OC)c3)nc3ccccc23)cc1 | 10.3 µM | 166% |
| COc1ccc(-c2cc(C(=O)Nc3sc(C)c(C)c3C#N)c3ccccc3n2)cc1OC | – | 95.1% |
| COc1ccc(-c2cc(C(=O)Nc3cccc(Cl)c3Cl)c3ccccc3n2)cc1OC | 5.97 µM | 224% |
| O=C(Nc1cc(C(F)(F)F)ccc1Cl)c1cc(-c2cccs2)nc2ccccc12 | – | 130% |
| COc1ccc(-c2cc(C(=O)Nc3cc(S(N)(=O)=O)ccc3C)c3ccccc3n2)cc1OC | – | 95.5% |
| COc1ccc(-c2cc(C(=O)Nc3ccc(C(F)(F)F)cc3Cl)c3ccccc3n2)cc1OC | 7.53 µM | 181% |
| CCOC(=O)c1ccccc1NC(=O)c1cc(-c2ccc(OC)c(OC)c2)nc2ccccc12 | – | 118% |
| O=C(Nc1cc(C(F)(F)F)ccc1Cl)c1cc(-c2ccco2)nc2ccccc12 | – | 141% |
| COc1ccc(-c2cc(C(=O)Nc3ccc(C)c(Cl)c3)c3ccccc3n2)cc1OC | – | 117% |
| O=C(Nc1cccc(F)c1)c1cc(-c2cc3ccccc3o2)nc2ccccc12 | 4.86 µM | 216% |
| CCN(CC)c1ccc(NC(=O)c2cc(-c3ccc(OC)c(OC)c3)nc3ccccc23)cc1 | – | 83.3% |
| COc1ccc(-c2cc(C(=O)Nc3ccccc3Br)c3ccccc3n2)cc1OC | – | 128% |
| Cc1c(Cl)cccc1NC(=O)c1cc(-c2cc3ccccc3o2)nc2ccccc12 | 9.01 µM | 205% |
| COc1ccc(-c2cc(C(=O)Nc3ccc(Cl)cc3)c3ccccc3n2)cc1OC | – | 98.7% |
| COc1ccc(NC(=O)c2cc(-c3ccc(OC)c(OC)c3)nc3ccccc23)c([N+](=O)[O-])c1 | – | 87.2% |
| Cc1ccc(-c2cc(C(=O)Nc3cc(C(F)(F)F)ccc3Cl)c3ccccc3n2)c(C)c1 | – | 92.3% |
| COc1ccc(-c2cc(C(=O)Nc3nc4ccc(S(C)(=O)=O)cc4s3)c3ccccc3n2)cc1OC | – | 83.4% |
| O=C(Nc1cc(C(F)(F)F)ccc1Cl)c1cc(C2CCCCC2)nc2ccccc12 | – | 82.4% |
| O=C(Nc1cccc2ccccc12)c1cc(-c2cc3ccccc3o2)nc2ccccc12 | – | 119% |

| Structure (SMILES) | EC1.5 [1] | Activity [2] |
| --- | --- | --- |
| Cc1ccc(C)c(NC(=O)c2cc(-c3cc4ccccc4o3)nc3ccccc23)c1 | 3.47 µM | 349% |
| COc1ccc(-c2cc(C(=O)N3CCN(C)CC3)c3ccccc3n2)cc1OC | – | 105% |
| COc1ccc(-c2cc(C(=O)Nc3cccc(Cl)c3C)c3ccccc3n2)cc1OC | 19 µM | 199% |
| COc1ccc(-c2cc(C(=O)Nc3cc(C(F)(F)F)ccc3Cl)c3ccccc3n2)cc1OC | 2.84 µM | 365% |
| O=C(NCc1ccc(Cl)c(Cl)c1)c1cc(-c2cc3ccccc3o2)nc2ccccc12 | 5.91 µM | 314% |
| COc1ccc(-c2cc(C(=O)Nc3ccc(F)cc3)c3ccccc3n2)cc1OC | – | 104% |
| O=C(NCc1ccc(F)cc1)c1cc(-c2cc3ccccc3o2)nc2ccccc12 | 2.19 µM | 482% |
| COc1ccc(-c2cc(C(=O)Nc3cc(C(F)(F)F)cc(C(F)(F)F)c3)c3ccccc3n2)cc1OC | 6.38 µM | 250% |
| CCCNC(=O)c1cc(-c2ccc(OC)c(OC)c2)nc2ccccc12 | – | 99% |
| O=C(Nc1cc(C(F)(F)F)ccc1Cl)c1cc(-c2cc3ccccc3o2)nc2ccccc12 | 0.85 µM | 762% |
| COc1cc(NC(=O)c2cc(-c3ccc(OC)c(OC)c3)nc3ccccc23)cc(OC)c1 | – | 103% |
| COc1ccc(-c2cc(C(=O)Nc3cc(C(C)C)ccc3C)c3ccccc3n2)cc1OC | – | 131% |
| COc1cccc(NC(=O)c2cc(-c3ccc(OC)c(OC)c3)nc3ccccc23)c1 | – | 115% |
| COc1ccc(-c2cc(C(=O)NCc3ccc(Cl)c(Cl)c3)c3ccccc3n2)cc1OC | 8.14 µM | 260% |
| O=C(Nc1cc(C(F)(F)F)ccc1Cl)c1cc(-c2ccc3c(c2)OCCO3)nc2ccccc12 | 29.4 µM | 159% |
| COc1ccc(-c2cc(C(=O)Nc3ccccc3F)c3ccccc3n2)cc1OC | – | 92.4% |
| O=C(Nc1cc(C(F)(F)F)ccc1Cl)c1cc(C2CCCC2)nc2ccccc12 | – | 76.4% |
| COc1ccc(-c2cc(C(=O)Nc3ccc(F)c(Cl)c3)c3ccccc3n2)cc1OC | – | 108% |
| COc1ccc(-c2cc(C(=O)Nc3cc(O)c(C(C)(C)C)cc3C(C)(C)C)c3ccccc3n2)cc1OC | – | 88.6% |
| COc1ccc(-c2cc(C(=O)Nc3cccc(F)c3)c3ccccc3n2)cc1OC | – | 142% |
| COC(=O)[C@H]1C2CCC(CC2)[C@@H]1NC(=O)c1cc(-c2ccc(OC)c(OC)c2)nc2ccccc12 | – | 128% |

| Structure (SMILES) | EC1.5 [1] | Activity [2] |
| --- | --- | --- |
| COc1ccc(-c2cc(C(=O)Nc3cc(C(F)(F)F)ccc3Cl)c3ccccc3n2)cc1F | – | 91.2% |
| COC(=O)c1c(NC(=O)c2cc(-c3ccc(OC)c(OC)c3)nc3ccccc23)sc(C)c1C | – | 101% |
| CCOc1ccc(NC(=O)c2cc(-c3cc4ccccc4o3)nc3ccccc23)cc1 | – | 109% |
| COc1ccc(-c2cc(C(=O)Nc3cc(C(F)(F)F)ccc3Cl)c3ccccc3n2)cc1 | 20.7 µM | 163% |
| CCOC(=O)c1sc(NC(=O)c2cc(-c3ccc(OC)c(OC)c3)nc3ccccc23)nc1C | – | 90.3% |
| COc1ccc(-c2cc(C(=O)NC3CCCC3)c3ccccc3n2)cc1OC | – | 124% |
| COC(=O)c1c(-c2ccc(C)cc2)csc1NC(=O)c1cc(-c2ccc(OC)c(OC)c2)nc2ccccc12 | – | 82.9% |
| CCOc1ccccc1NC(=O)c1cc(-c2ccc(OC)c(OC)c2)nc2ccccc12 | – | 95.2% |
| COc1ccc(-c2cc(C(=O)Nc3cccc4ccccc34)c3ccccc3n2)cc1OC | 7.44 µM | 327% |
| COc1ccc(-c2cc(C(=O)Nc3ccc(S(N)(=O)=O)cc3)c3ccccc3n2)cc1OC | – | 131% |
| O=C(Nc1ccc(Oc2ccccc2)cc1)c1cc(-c2cc3ccccc3o2)nc2ccccc12 | – | 118% |
| COc1cccc2cc(-c3cc(C(=O)Nc4cc(C(F)(F)F)ccc4Cl)c4ccccc4n3)oc12 | 5.96 µM | 321% |
| COc1cc([N+](=O)[O-])ccc1NC(=O)c1cc(-c2ccc(OC)c(OC)c2)nc2ccccc12 | – | 101% |
| O=C(Nc1cc(C(F)(F)F)cc(C(F)(F)F)c1)c1cc(-c2cc3ccccc3o2)nc2ccccc12 | 3.11 µM | 430% |
| Cc1ccc(CNC(=O)c2cc(-c3cc4ccccc4o3)nc3ccccc23)cc1 | 14.5 µM | 208% |
| COc1ccc(-c2cc(C(=O)Nc3nc(-c4ccc(Cl)cc4)cs3)c3ccccc3n2)cc1OC | – | 91% |
| Cc1ccc(-c2cc(C(=O)Nc3cc(C(F)(F)F)ccc3Cl)c3ccccc3n2)s1 | – | 141% |
| Cc1cc(C)c(NC(=O)c2cc(-c3cc4ccccc4o3)nc3ccccc23)c(C)c1 | 3.71 µM | 315% |
| O=C(Nc1ccc(Cl)c(Cl)c1)c1cc(-c2cc3ccccc3o2)nc2ccccc12 | – | 109% |
| O=C(Nc1cccc(Cl)c1Cl)c1cc(-c2cc3ccccc3o2)nc2ccccc12 | 20.7 µM | 163% |
| COc1ccc(-c2cc(C(=O)Nc3ccc(F)cc3[N+](=O)[O-])c3ccccc3n2)cc1OC | – | 65.7% |

| Structure (SMILES) | EC1.5 [1] | Activity [2] |
| --- | --- | --- |
| COc1ccc(-c2cc(C(=O)Nc3cccc(Cl)c3)c3ccccc3n2)cc1OC | – | 104% |
| O=C(Nc1ccc(C(F)(F)F)cc1Cl)c1cc(-c2cc3ccccc3o2)nc2ccccc12 | 4.96 µM | 287% |
| COc1ccc(-c2cc(C(=O)NC(c3ccccc3)c3ccccc3)c3ccccc3n2)cc1OC | 5.97 µM | 276% |
| O=C(Nc1ccc(C(F)(F)F)cc1)c1cc(-c2cc3ccccc3o2)nc2ccccc12 | 5.17 µM | 335% |
| COc1ccc(-c2cc(C(=O)Nc3cc(C)ccc3C)c3ccccc3n2)cc1OC | 5.61 µM | 313% |
| COc1ccc(-c2cc(C(=O)Nc3ccc(C(F)(F)F)cc3)c3ccccc3n2)cc1OC | – | 142% |
| COc1ccc(-c2cc(C(=O)Nc3ccc4ccccc4c3)c3ccccc3n2)cc1OC | – | 139% |
| COc1ccc(-c2cc(C(=O)Nc3ccc(F)c([N+](=O)[O-])c3)c3ccccc3n2)cc1OC | – | 96.9% |
| COc1ccc(-c2cc(C(=O)NCc3ccccc3)c3ccccc3n2)cc1OC | – | 107% |
| COc1ccc(-c2cc(C(=O)Nc3cc([N+](=O)[O-])ccc3Cl)c3ccccc3n2)cc1OC | – | 98.2% |
| COc1ccc(-c2cc(C(=O)Nc3ccccc3Cl)c3ccccc3n2)cc1OC | – | 105% |
| COc1ccc(-c2cc(C(=O)Nc3ccc(C(C)(C)C)cc3)c3ccccc3n2)cc1OC | – | 124% |
| COc1ccc(-c2cc(C(=O)NC34CC5CC(CC(O)(C5)C3)C4)c3ccccc3n2)cc1OC | – | 86.1% |
| COc1ccc(-c2cc(C(=O)Nc3ccc(F)c(F)c3)c3ccccc3n2)cc1OC | – | 101% |
| O=C(Nc1cc(C(F)(F)F)ccc1Cl)c1cc(-c2cccnc2)nc2ccccc12 | – | 85.6% |
| COc1ccc(-c2cc(C(=O)Nc3ccc(C)cc3)c3ccccc3n2)cc1OC | – | 98.3% |
| Cc1ccc(-c2cc(C(=O)Nc3cc(C(F)(F)F)ccc3Cl)c3ccccc3n2)cc1 | – | 109% |
| COC(=O)c1c(NC(=O)c2cc(-c3ccc(OC)c(OC)c3)nc3ccccc23)sc2c1CCCC2 | – | 95.2% |

— ChEMBL document CHEMBL4622973, “Discovery of Potent Small-Molecule SIRT6 Activators: Structure-Activity Relationship and Anti-Pancreatic Ductal Adenocarcinoma Activity” (J Med Chem, 2020)
